Source: PubChem BioAssay (several laboratories)
PERK inhibitor = inhibitors of human PERK kinase; Q9NZJ5; CHO PERK-DD fusion, SEAP luminescence translation reporter; inhibition, % at 5.6 µM; 220,000 compounds, 0.17% hits;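 active = inhibition above the mean inhibition of all tested compounds plus 3 SD, set separately per screening campaign, cut at about 2.9% in these data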;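 note: PERK kinase domain activated by AP20187 dimerizer at 100 nM; 0% = DMSO with dimerizer and 100% = rapamycin at 8.4 µM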
Hck Nef HTS = inhibitors of human Hck kinase activated by Nef; P08631; Recombinant Hck-YEEI plus Nef, Z-Lyte FRET kinase assay; inhibition, % at 20 µM; 220,000 compounds, 0.68% hits;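 active = Hck-Nef kinase inhibition above about 50%, limit read from the data; inactive = inhibition below that limit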;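 note: 0% = DMSO with Hck plus Nef and 100% = Hck alone without Nef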
RanGTP-Imp inh = inhibitors of RanGTP-importin-beta interaction, primary screen, biochemical, FRET, CFP-Ran, YFP-importin-beta, homogeneous; cell-free CFP-Ran/YFP-importin-beta FRET ratio; inhibition, % (no concentration beside the values); 300,000 compounds, 1.1% hits;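 active = more than half of the replicate wells show a fall in the fluorescence ratio signal beyond about 16%, limit read from the data, passing the limit was not always enough; inconclusive = exactly half of the replicate wells pass the set limit; inactive = fewer than half of replicates pass the limit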;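 note: 0% = DMSO wells and 100% = Ran loaded with GDP instead of GTP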
Runt-SMMHC FRET = inhibitors of human RUNX1 Runt domain binding to CBFb-SMMHC | Cerulean-Runt/Venus-CBFb-SMMHC FRET ratio 530/480, 1 h | inhibition, % at 20 µM | Q01196+Q13951 | 220,000 compounds, 0.74% hits | AID 1434;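 active = mean inhibition across duplicate retests at 20 µM reaching about 50%, limit read from the data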;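 note: 0% = DMSO wells and 100% = wells with excess untagged CBFb-SMMHC; inhibitors lower the FRET ratio by blocking Runt binding to CBFb-SMMHC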
Target sequence (Q01196 whole entry, looked up, the tested form may be a part): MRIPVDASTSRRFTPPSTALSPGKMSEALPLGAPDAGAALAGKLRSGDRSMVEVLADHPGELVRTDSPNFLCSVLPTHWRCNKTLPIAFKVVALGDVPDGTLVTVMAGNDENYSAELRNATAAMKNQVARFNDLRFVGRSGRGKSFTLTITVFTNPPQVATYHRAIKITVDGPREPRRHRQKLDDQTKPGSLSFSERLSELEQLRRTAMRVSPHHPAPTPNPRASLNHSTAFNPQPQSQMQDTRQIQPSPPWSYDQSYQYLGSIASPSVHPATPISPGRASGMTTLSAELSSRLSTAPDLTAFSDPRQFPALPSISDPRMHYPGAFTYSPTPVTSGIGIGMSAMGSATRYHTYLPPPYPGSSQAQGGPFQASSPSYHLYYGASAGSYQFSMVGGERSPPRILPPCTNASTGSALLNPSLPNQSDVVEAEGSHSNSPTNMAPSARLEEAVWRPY
Target sequence (Q13951 whole entry, looked up, the tested form may be a part): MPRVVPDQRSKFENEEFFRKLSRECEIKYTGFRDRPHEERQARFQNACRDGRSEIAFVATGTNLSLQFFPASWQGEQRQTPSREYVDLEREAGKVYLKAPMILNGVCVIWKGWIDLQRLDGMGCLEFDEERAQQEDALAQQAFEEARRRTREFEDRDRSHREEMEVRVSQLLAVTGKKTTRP
Runt-CBFb FRET = blocks binding of human RUNX1 Runt domain to CBFb; AID 1496; Q01196+Q13951; inhibition, % at 20 µM; Cerulean-Runt/Venus-CBFb FRET ratio 530/480, 1 h; 220,000 compounds, 0.46% hits;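 active = inhibition over about 50% at 20 µM in the single-dose screen, limit read from the data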;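 note: 0% = DMSO wells and 100% = excess unlabeled CBFb competitor control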
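Assay system: Cerulean-Runt domain / Medium: Tris 50 mM pH 7.5, KCl, K2SO4, 0.01% BSA / Timing: protein complex preformed 1 h, compound exposure 1 h, room temperature, dark / Measured by: FRET, excitation 422 nm, emission at 530 and 480 nm / Evaluation: loss of energy transfer signal / Control set: 5 µM unlabeled CBFb as full-inhibition high control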
eIF4E 4G PPI = inhibitors of eIF4E and eIF4G interaction in translation initiation; P63073+Q04637; TR-FRET eIF4E-eIF4GI(517-606) binding, 2 h; inhibition, % at 21.7 µM; 220,000 compounds, 0.37% hits; AID 782;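 active = inhibition above about 30%, limit read from the data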;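 note: 0% = full FRET control wells and 100% = background wells lacking eIF4GI fragment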
YIC FRET counter = counter-screen YIC FRET for RanGTP-importin-beta inhibitors. AID 435026. Purified YIC probe, intramolecular FRET ratio YFP/CFP. 1,000 compounds, 40% hits. IC50, µM. shares compounds with RanGTP-Imp inh;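 active = fitted half-maximal inhibitory concentration no more than tenfold above the top dose tested; inconclusive = flat fit with 30 to 70% activity, or poor fit; inactive = half-maximal concentration beyond tenfold above the top dose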
* hit, by the source's call. This is a sample that favours compounds with a hit; in the whole collection about 2.2% have one here.

Screening Cc1nc(Nc2cnc(/C=C/c3cc(C(=O)Nc4cccc(C(F)(F)F)c4)ccc3C)cn2)cc(N2CCNCC2)n1 returned RanGTP-Imp inh 41* and YIC FRET counter 18*.
CCCCCCOc1ccc(C(=O)O)cc1 was read as PERK inhibitor 1, Hck Nef HTS 16, RanGTP-Imp inh -2, Runt-SMMHC FRET 0, Runt-CBFb FRET 1 and eIF4E 4G PPI 1.
`COc1ccc(-n2cnc3cc(NCc4cccs4)ccc32)cc1` gave PERK inhibitor 0, Hck Nef HTS 12, RanGTP-Imp inh 19*, Runt-SMMHC FRET 1, Runt-CBFb FRET -1, eIF4E 4G PPI 1 and YIC FRET counter >50.
`COc1ccc2oc(=O)c(C(=O)NCC3CCCO3)cc2c1` (stereo not drawn) gave PERK inhibitor -1, Hck Nef HTS 3, RanGTP-Imp inh 9, Runt-SMMHC FRET 23, Runt-CBFb FRET 12 and eIF4E 4G PPI -4.
For Cc1cc(C)nc(NS(=O)(=O)c2ccc(N/C=C/C(=O)c3ccc(Cl)cc3)cc2)n1 the results were PERK inhibitor 0, Hck Nef HTS 11, RanGTP-Imp inh 5, Runt-SMMHC FRET 25, Runt-CBFb FRET 12 and eIF4E 4G PPI -2.
`O=c1oc2ccccc2cc1-c1ccccc1` gave PERK inhibitor 1, Hck Nef HTS 12, RanGTP-Imp inh -5, Runt-SMMHC FRET 2, Runt-CBFb FRET -3 and eIF4E 4G PPI -3.
`O=C(CNC(=O)C12CC3CC(CC(C3)C1)C2)N/N=C\c1ccco1` gave RanGTP-Imp inh 3.
`CCC(=O)N(C)/C=C1\Sc2ccccc2C1=O` gave PERK inhibitor 1, Hck Nef HTS 4, RanGTP-Imp inh 20*, Runt-SMMHC FRET 154* and YIC FRET counter >50.
COc1cc(OC)c(NS(=O)(=O)c2cc(C(=O)OC(C)C(=O)NC3CC3)c(Cl)cc2Cl)cc1Cl (stereo not drawn) was read as PERK inhibitor -1, Hck Nef HTS 3, RanGTP-Imp inh 1, Runt-SMMHC FRET 0, Runt-CBFb FRET -3 and eIF4E 4G PPI 4.
`CC(=O)Nc1ccc2c(COC(=O)[C@H](C)N3C(=O)C4CCCCC4C3=O)cc(=O)oc2c1` (stereo partly drawn) gave PERK inhibitor 0, Hck Nef HTS -2, RanGTP-Imp inh -1, Runt-SMMHC FRET -2, Runt-CBFb FRET 0 and eIF4E 4G PPI -3.
O=C(CSc1nnc(-c2ccc(F)cc2)o1)Nc1ccc(S(=O)(=O)N2CCCCCC2)cc1 was read as PERK inhibitor 0, Hck Nef HTS 9, RanGTP-Imp inh 4, Runt-SMMHC FRET -1, Runt-CBFb FRET -2 and eIF4E 4G PPI 2.
For Cc1cccc(NC(=O)c2cc(S(=O)(=O)N(C)c3ccc(F)cc3)ccc2Cl)n1 the results were RanGTP-Imp inh 20* and YIC FRET counter >50.
`CC12CCC(C(=O)NCc3ccccn3)(OC1=O)C2(C)C` (stereo not drawn) gave PERK inhibitor 1, Hck Nef HTS 1, RanGTP-Imp inh -3, Runt-SMMHC FRET -2, Runt-CBFb FRET 2 and eIF4E 4G PPI 0.
`O=C(Nc1cccc(F)c1)c1ccc(S(=O)(=O)NCC2CCCO2)cc1` (stereo not drawn) gave PERK inhibitor 0, Hck Nef HTS 2, RanGTP-Imp inh 21*, Runt-SMMHC FRET 1, Runt-CBFb FRET -1, eIF4E 4G PPI 1 and YIC FRET counter >50.
`COc1ccccc1C(=O)NC(=S)Nc1ccc(N2CCCC2)cc1` gave PERK inhibitor 0, Hck Nef HTS 3, RanGTP-Imp inh 20*, Runt-SMMHC FRET 2, Runt-CBFb FRET 1, eIF4E 4G PPI 0 and YIC FRET counter >50.
For Cc1ccc(N2NC(=O)/C(=C\c3cc4c(cc3[N+](=O)[O-])OCO4)C2=O)cc1C the results were PERK inhibitor 1, Hck Nef HTS 15, RanGTP-Imp inh 25*, Runt-SMMHC FRET 7, Runt-CBFb FRET 13, eIF4E 4G PPI 8 and YIC FRET counter >50.
For CSc1nc2ncc3c(n2n1)CC(C)(C)CC3=O the results were PERK inhibitor 0, Hck Nef HTS -12, RanGTP-Imp inh inconclusive, Runt-SMMHC FRET -2, Runt-CBFb FRET 0 and eIF4E 4G PPI 4.
Screening COc1ccc(-c2oc3ccccc3c2C(=O)Oc2ccccc2)cc1 returned RanGTP-Imp inh 1.
`CC(c1nc2ccccc2n1Cc1ccccc1)N1CCCCC1` (stereo not drawn) gave RanGTP-Imp inh 26* and YIC FRET counter >50.
CCSc1nnc(-c2cc(Br)ccc2N=Cc2c(C)[nH]n(-c3ccccc3)c2=O)c(=O)[nH]1 was read as PERK inhibitor 3, Hck Nef HTS 7, RanGTP-Imp inh 18*, Runt-SMMHC FRET -10, Runt-CBFb FRET -1, eIF4E 4G PPI -5 and YIC FRET counter >50.
Screening COC(=O)C1=CN(CC2CCCO2)C=C(C(=O)OC)C1c1cccc(O)c1 (stereo not drawn) returned PERK inhibitor 0, Hck Nef HTS 71*, RanGTP-Imp inh 28*, Runt-SMMHC FRET 87*, Runt-CBFb FRET 76*, eIF4E 4G PPI -3 and YIC FRET counter 20*.
Cc1ccc(Nc2cc(-n3nc(C)cc3C)ncn2)cc1 was read as PERK inhibitor 1, Hck Nef HTS 0, RanGTP-Imp inh -2, Runt-SMMHC FRET 4, Runt-CBFb FRET 1 and eIF4E 4G PPI -3.
For O=C1NC(c2cccc([N+](=O)[O-])c2)Oc2ccccc21 (stereo not drawn) the results were PERK inhibitor 0, Hck Nef HTS -1, RanGTP-Imp inh 22*, Runt-SMMHC FRET 1, Runt-CBFb FRET 2, eIF4E 4G PPI -2 and YIC FRET counter >50.
Cc1cccc2cc(C#N)c(NCCCn3ccnc3)nc12 was read as PERK inhibitor -1, Hck Nef HTS 25, RanGTP-Imp inh 35*, Runt-SMMHC FRET 86*, Runt-CBFb FRET 33, eIF4E 4G PPI 2 and YIC FRET counter 20*.
For c1ccc(Nc2nc3ccccc3n3nnnc23)cc1 the results were PERK inhibitor 1, Hck Nef HTS 6, RanGTP-Imp inh 36*, Runt-SMMHC FRET 44, Runt-CBFb FRET 22, eIF4E 4G PPI 4 and YIC FRET counter 24*.
For CC(=O)N1CCc2c(sc(NC(=O)CS(=O)(=O)c3ccc(F)cc3)c2C#N)C1 the results were RanGTP-Imp inh 2.
For Cc1nc(-c2nc(C(=O)NNS(C)(=O)=O)cs2)cs1 the results were PERK inhibitor 1, Hck Nef HTS -2, RanGTP-Imp inh 1, Runt-SMMHC FRET 1, Runt-CBFb FRET -1 and eIF4E 4G PPI 2.
